Where two headings read alike, the source gives them in different places. Blank lines part the entries; values can stand above or below the molecule they belong to.
How the values were obtained:
VMAT2 = conditions: cited from earlier work
[1] = assay type: in vivo, human; conditions: for Plasma concentrations of the parent compound: single administration of 15 mg deutetrabenazine or 25 mg tetrabenazine tablets, LLOQ 0.100 ng/mL; for Total (α+β)-HTBZ AUC0-t / Total (α+β)-HTBZ AUCinf / Total (α+β)-HTBZ Cmax / Total (α+β)-HTBZ T1/2 / α-HTBZ AUC0-t / α-HTBZ AUCinf / α-HTBZ Cmax / β-HTBZ AUC0-t / β-HTBZ AUCinf / β-HTBZ Cmax / β-HTBZ T1/2 / Total (α+β)-HTBZ Tmax / α-HTBZ Tmax / β-HTBZ Tmax: deutetrabenazine 15 mg single dose; for Total (α+β)-HTBZ AUC0-t / Total (α+β)-HTBZ AUCinf / Total (α+β)-HTBZ Cmax / Total (α+β)-HTBZ T1/2 / α-HTBZ AUC0-t / α-HTBZ AUCinf / α-HTBZ Cmax / β-HTBZ AUC0-t / β-HTBZ AUCinf / β-HTBZ Cmax / β-HTBZ T1/2: mean (CV%); for Total (α+β)-HTBZ Tmax / α-HTBZ Tmax / β-HTBZ Tmax: median (range)
Summary of the method: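 Randomised crossover in 25 healthy subjects, five periods over 17 days, all in clinic. Single oral dose: 15 mg of each of two test-compound tablet formulations, fed or fasted, or 25 mg non-deuterated reference fasted. Fasted means an overnight fast of ≥10 h; fed means an FDA-definition high-fat (50% calories), 800–1000 calorie meal. Plasma dihydro metabolites sampled predose and over 72 h; values below LLOQ set to LLOQ where flanked by measurable ones. Non-compartmental AUC and Cmax; ANOVA on ln values (subject, period, treatment); back-transformed geometric mean ratios with 90% CI.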

[2] = Safety assessments, study AUS-SD-809-CTP-07; assay type: in vivo, human; conditions: for Serious AEs: healthy volunteers; for Laboratory parameters, vital signs and physical examination: single or multiple doses
Summary of the method: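 Healthy subjects, single 15 mg dose in part 1 and single or repeated 7.5–22.5 mg doses in part 2. Adverse-event monitoring, physical examination, vital signs, standard 12-lead ECG, PHQ-9, C-SSRS and laboratory tests repeated throughout, including 72 h after each dose in part 1. For preliminary QTc assessment, triplicate digital 12-lead ECGs recorded on part 2 dosing days 1 and 4.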

[3] = test system: chorea in patients with HD; conditions: 12 weeks; cited from earlier work
[4] = Study AUS-SD-809-CTP-07 part 2: single and repeated; assay type: in vivo, human; conditions: for α-HTBZ Cmin / (α+β)-HTBZ Cmin / β-HTBZ Cmin: steady state, mean (CV%); for α-HTBZ Cmin: 0-12 h; for Linear regression model slope (zero intercept) / Power regression model α (parameter = α × dose^β) / Power regression model β (exponent of dose): deutetrabenazine fed
Summary of the method: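 Two groups of 12 healthy subjects over 20 days; the second group dosed ≥7 days after the first. Test compound given at 7.5, 15 and 22.5 mg after a standard meal; non-deuterated reference 25 mg fasted. Single doses on days 1 and 4, ≥72 h apart, with full plasma profiles. Dosing every 12 h from day 7 for 3.5 days, with predose troughs used to confirm steady state. Cmin taken as the minimum over 0–12 h. Power (parameter = α × dose^β) and zero-intercept linear regressions fitted to single-dose AUCinf, steady-state AUC0-12 and Cmax.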

[5] = assay type: in vivo, human
Summary of the method: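 Healthy subjects given 18 mg test compound after a standard meal or after a high-fat meal. For the dose-proportionality arms, doses of 6, 12, 18 and 24 mg were given with a standard meal and compared as dose-normalised parameters. Plasma dihydro metabolites analysed by non-compartmental Cmax, AUC0-t and AUCinf. ANOVA on ln values; geometric mean ratios with 90% CI, back-transformed.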

[6] = test system: chorea associated with Huntington's disease; conditions: cited from earlier work
tardive dyskinesia = conditions: cited from earlier work
[7] = LS geometric mean ratio deutetrabenazine 15 mg fed / tetrabenazine 25 mg fasted
[8] = deutetrabenazine 15 mg high-fat/high-calorie meal versus fasted
[9] = deutetrabenazine 15 mg, high-fat/high-calorie meal
[10] = deutetrabenazine 7.5 mg twice daily fed
[11] = deutetrabenazine 15 mg twice daily fed
[12] = deutetrabenazine 22.5 mg twice daily fed
[13] = total (α+β)-HTBZ AUC0-12 (steady state)
[14] = total (α+β)-HTBZ AUCinf (single dose)
[15] = deutetrabenazine 18 mg high-fat/high-calorie meal versus standard meal
[16] = deutetrabenazine 18 mg, high-fat/high-calorie meal
[17] = deutetrabenazine 18 mg, standard meal

Molecule: COc1cc2c(cc1OC)[C@H]1C[C@H](O)[C@H](CC(C)C)CN1CC2 [β‐HTBZ, β‐dihydrotetrabenazine]
- Inhibition of VMAT2 (VMAT2): potent inhibitors

- Plasma concentrations of the parent compound [1]: near or at the LLOQ
Molecule: COc1cc2c(cc1OC)C1CC(=O)C(CC(C)C)CN1CC2 (stereo not shown) [Tetrabenazine, reference compound]
- Serious AEs [2]: One serious AE of vessel puncture‐site reaction
- Subjects with change from predose in QTc of >30 milliseconds ([2]; in vivo): No subject
- Subjects with postdose QTc > 450 milliseconds ([2]; in vivo): No subject
- Laboratory parameters, vital signs and physical examination [2]: no clinically significant abnormalities
- Chorea severity compared with placebo-treated patients [3]: significantly reduced chorea severity

- Total (α+β)-HTBZ AUC0-t % ratio (90%CI) [1, 7]: 126.6 (115.8‐138.4) %
- Total (α+β)-HTBZ AUCinf % ratio (90%CI) [1, 7]: 127.7 (116.7‐139.6) %
- Total (α+β)-HTBZ Cmax % ratio (90%CI) [1, 7]: 51.4 (46.0‐57.4) %
- α-HTBZ AUCinf % ratio (90%CI) [1, 7]: 129.7 (118.1‐142.5) %
- α-HTBZ Cmax % ratio (90%CI) [1, 7]: 49.3 (44.5‐54.7) %
- β-HTBZ AUC0-t % ratio (90%CI) [1, 7]: 117.0 (104.5‐131.1) %
- β-HTBZ AUCinf % ratio (90%CI) [1, 7]: 119.9 (105.5‐136.2) %
- β-HTBZ Cmax % ratio (90%CI) [1, 7]: 55.3 (47.7‐64.2) %
- Increase of AUCinf of (α+β)-HTBZ with food ([1]; deutetrabenazine 15 mg high-fat meal vs fasted): about 11%
- Total (α+β)-HTBZ AUC0-t % ratio [1, 8]: 111.5%
- Total (α+β)-HTBZ AUCinf % ratio [1, 8]: 110.6%
- Total (α+β)-HTBZ Cmax % ratio [1, 8]: 149.7%
- Total (α+β)-HTBZ T1/2 % ratio [1, 8]: 75.3%
- Total (α+β)-HTBZ AUC0-t ([1]; fasted): 263 (45) ng·h/mL
- Total (α+β)-HTBZ AUCinf ([1]; fasted): 273 (45) ng·h/mL
- Total (α+β)-HTBZ Cmax ([1]; fasted): 22.5 (36) ng/mL
- Total (α+β)-HTBZ T1/2 ([1]; fasted): 9.4 (25) h
- α-HTBZ AUC0-t ([1]; fasted): 185 (25) ng·h/mL
- α-HTBZ AUCinf ([1]; fasted): 196 (24) ng·h/mL
- α-HTBZ Cmax ([1]; fasted): 14.2(34) ng/mL
- β-HTBZ AUC0-t ([1]; fasted): 74.2 (108) ng·h/mL
- β-HTBZ AUCinf ([1]; fasted): 81.4 (105) ng·h/mL
- β-HTBZ Cmax ([1]; fasted): 8.43 (48) ng/mL
- β-HTBZ T1/2 ([1]; fasted): 6.6 (56) h
- Total (α+β)-HTBZ Tmax ([1]; fasted): 2.3 (1.0‐8.0) h
- α-HTBZ Tmax ([1]; fasted): 2.5 (1.0‐8.0) h
- β-HTBZ Tmax ([1]; fasted): 2.5 (1.0‐8.0) h
- Total (α+β)-HTBZ AUC0-t ([1]; fed (high-fat meal)): 296 (48) ng·h/mL
- Total (α+β)-HTBZ AUCinf ([1]; fed (high-fat meal)): 305 (46) ng·h/mL
- Total (α+β)-HTBZ Cmax ([1]; fed (high-fat meal)): 33.3 (33) ng/mL
- Total (α+β)-HTBZ T1/2 ([1]; fed (high-fat meal)): 7.0 (23) h
- α-HTBZ AUC0-t ([1]; fed (high-fat meal)): 207 (30) ng·h/mL
- α-HTBZ AUCinf ([1]; fed (high-fat meal)): 217 (29) ng·h/mL
- α-HTBZ Cmax ([1]; fed (high-fat meal)): 20.8 (27) ng/mL
- β-HTBZ AUC0-t ([1]; fed (high-fat meal)): 85.6 (102) ng·h/mL
- β-HTBZ AUCinf ([1]; fed (high-fat meal)): 102 (92) ng·h/mL
- β-HTBZ Cmax ([1]; fed (high-fat meal)): 12.7 (50) ng/mL
- β-HTBZ T1/2 ([1]; fed (high-fat meal)): 4.6 (63) h
- Total (α+β)-HTBZ Tmax ([1]; fed (high-fat meal)): 6.0 (1.5‐8.0) h
- α-HTBZ Tmax ([1]; fed (high-fat meal)): 6.0 (1.0‐8.0) h
- β-HTBZ Tmax ([1]; fed (high-fat meal)): 6.0 (1.5‐8.0) h
- Total (α+β)-HTBZ AUC0-t, LS mean ([1]; deutetrabenazine 15 mg, fasted): 244.6 ng·h/mL
- Total (α+β)-HTBZ AUCinf, LS mean ([1]; deutetrabenazine 15 mg, fasted): 254.9 ng·h/mL
- Total (α+β)-HTBZ Cmax, LS mean ([1]; deutetrabenazine 15 mg, fasted): 21.2 ng/mL
- Total (α+β)-HTBZ AUC0-t, LS mean [1, 9]: 272.8 ng·h/mL
- Total (α+β)-HTBZ AUCinf, LS mean [1, 9]: 282.0 ng·h/mL
- Total (α+β)-HTBZ Cmax, LS mean [1, 9]: 31.7 ng/mL
- Total (α+β)-HTBZ T1/2, LS mean [1, 9]: 6.8 h
- Effect of food on exposure to total (α+β)-HTBZ, as measured by AUC ([1]; deutetrabenazine fed vs fasted): no effect
- Plasma concentrations of the parent compound [1]: near or at the LLOQ
- α-HTBZ Cmin [4, 10]: 7.2 (41) ng/mL
- (α+β)-HTBZ Cmin [4, 10]: 10.1 (48) ng/mL
- β-HTBZ Cmin [4, 10]: 2.8 (71) ng/mL
- α-HTBZ Cmin [4, 11]: 15.6 (37) ng/mL
- (α+β)-HTBZ Cmin [4, 11]: 21.1 (41) ng/mL
- β-HTBZ Cmin [4, 11]: 5.5 (54) ng/mL
- α-HTBZ Cmin [4, 12]: 26.3 (40) ng/mL
- (α+β)-HTBZ Cmin [4, 12]: 39.5 (59) ng/mL
- β-HTBZ Cmin [4, 12]: 13.1 (102) ng/mL
- Exposure to β-HTBZ relative to α-HTBZ ([4]; single-dose and repeated deutetrabenazine administration): approximately one‐third
- Linear regression model slope (zero intercept) [4, 13]: 32.4
- Power regression model α (parameter = α × dose^β) [4, 13]: 17.8
- Power regression model β (exponent of dose) [4, 13]: 1.2
- Linear regression model slope (zero intercept) [4, 14]: 26.9
- Power regression model α (parameter = α × dose^β) [4, 14]: 17.0
- Power regression model β (exponent of dose) [4, 14]: 1.1
- Total (α+β)-HTBZ AUC0-t % ratio [5, 15]: 107.0%
- Total (α+β)-HTBZ AUCinf % ratio [5, 15]: 106.4%
- Total (α+β)-HTBZ Cmax % ratio [5, 15]: 104.2%
- Total (α+β)-HTBZ T1/2 % ratio [5, 15]: 101.8%
- Total (α+β)-HTBZ AUC0-t, LS mean [5, 16]: 408 ng·h/mL
- Total (α+β)-HTBZ AUCinf, LS mean [5, 16]: 419 ng·h/mL
- Total (α+β)-HTBZ Cmax, LS mean [5, 16]: 48.4 ng/mL
- Total (α+β)-HTBZ AUC0-t, LS mean [5, 17]: 382 ng·h/mL
- Total (α+β)-HTBZ AUCinf, LS mean [5, 17]: 394 ng·h/mL
- Total (α+β)-HTBZ Cmax, LS mean [5, 17]: 46.5 ng/mL
- Total (α+β)-HTBZ T1/2, LS mean [5, 17]: 9.7 h
Molecule: [2H]C([2H])([2H])Oc1cc2c(cc1OC([2H])([2H])[2H])C1CC(=O)C(CC(C)C)CN1CC2 (stereo not shown) [Deutetrabenazine]
- Serious AEs [2]: No serious AEs
- Most frequent AEs reported as possibly drug related ([2]; in vivo): Somnolence and headache
- Subjects with change from predose in QTc of >30 milliseconds ([2]; in vivo): No subject
- Subjects with postdose QTc > 450 milliseconds ([2]; in vivo): No subject
- Tolerability ([2]; single 15 mg (part 1) and single/repeated 7.5-22.5 mg (part 2)): well tolerated
- Laboratory parameters, vital signs and physical examination [2]: no clinically significant abnormalities
- Mean difference in total maximal chorea score compared with placebo treatment [6]: −2.5 unit
- Mean Unified Huntington's Disease Rating Scale total maximal chorea score ([6]; weeks 9-12, twice a day, baseline 12.1): 7.7
- Change in the Abnormal Involuntary Movement Scale scores (tardive dyskinesia): significantly reduced TD

Molecule: α‐dihydrotetrabenazine [α‐HTBZ]
- Inhibition of VMAT2 (VMAT2): potent inhibitors

Source: PMC8246815 (Clinical Pharmacology in Drug Development, 2020)
